Experimental data taken from the RNAGym collection of RNA variant scans (doi:10.1101/gad.245936.114).
This sample holds only a part of the variants without activity.

B1: tRNA (parent)
chain: CUCUCGGUAGCCAAGUUGGUUUAAGGCGCAAGACUUUAAUUUAUCACUACGAAAUCUUGAGAUCGGGCGUUCGACUCGCCCCCGGGAGAUUUUUUCCUCGAGCAA

Variants of: B1
Test: nonsense suppression (GFP-seq) (ratio to wild type); higher = more function; SUP4oc tRNA, yeast GFP reporter sort-seq
Method in brief: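 Nonsense suppression (GFPSEQ) is the median GFP/RFP ratio of each sorting bin, weighted by the variant's estimated share of cells in that bin and expressed relative to the unmutated parent tRNA. Yeast strains carried genome-integrated variants of an ochre-suppressor tRNA from a library with ~3% random mutations, plus a galactose-driven GFP ochre reporter and RFP, and were grown in raffinose/galactose medium containing 80 mg/L adenine. Cells were sorted into GFP/RFP bins, each bin was Illumina-sequenced (phred ≥30), and variants were kept only with ≥100 reads and ≥30 cells.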

For CUCUCAGGAGCCAAGUUGGUUUAAGGCGCAAGACUUUAAUUUAUCACUACGAAAUCUUGAGAUCGGGCGUUCGACUCGCCCCCGGGAGAUUUUUUCCUCGAGCAA [G6A U8G], which nonsense suppression is on record?
The nonsense suppression was ≤ 0.026.

For CUCUUGGUAGCCAAGUUGGUUUAAGCCGCAAGACUUUAAUUUAUCACUACGAAAUCUUGAGAUCCGGCGUUCGACACGCCCCCGGGAGAUUUUUUCCUCGAGCAA [C5U G26C G65C U76A], which nonsense suppression is on record?
The nonsense suppression was ≤ 0.026.

For CUCUUGGACCCUAAGUUGGUUUAAUGCGCAGGACUUUAAUUUAUCACUACGAAAUCUUGAGAUCGGGCGUUCGACUCGCCCCCGGGAGAUUUUUUCCUCGAGCAA [C5U U8A A9C G10C C12U G25U A31G], which nonsense suppression is on record?
Its nonsense suppression is ≤ 0.026.

Which nonsense suppression does the source give for CUCUUGGUAGCCAAGUUGGUUUAAGGCGCAAGACUUUAAUUUAUCACUACGAAAUCUUGAGAUCGGGCAUUCGACUCGCCCCCGGGAGAUUUUUUCCUCGAGCAA [C5U G69A] here?
Its nonsense suppression is ≤ 0.026.

With CUCUCCGUUGCCAAGUUGGUUUAAGGCGCAAGACUUUAAUUUAUCACUACGAAAUCUUGAGAUCUGGCGUUCGACUCGCCCCCGCGAGAUUUUUUCCUCGAGCAA [G6C A9U G65U G85C] as the variant, how does the nonsense suppression read?
Its nonsense suppression is ≤ 0.026.

With CUCUCAGUAGCCAAGUUGGUUUAAGGCGCAAGACUUUAAUUUAUCACUACGAAAUCUUGAGAUCGGGCGUUCGACUCACCCCCGGGAGAUUUUUUCCUCGAGCAA [G6A G78A] as the variant, how does the nonsense suppression read?
Its nonsense suppression is 0.037.

Which nonsense suppression does the source give for CUCUUGGUAGCCAAGUUGGUAUAAGGCGCAAGACUUUAAUUUAUCACUACGAAAUCUUGAGAUCGGGCGUUCGACUCGCCCCCGGGAGAUUUUUUCCUCGAGCAA [C5U U21A] here?
The nonsense suppression was ≤ 0.026.

Which nonsense suppression does the source give for CUCUUGGUAACCGAGUUGGUUUAAGGCGCAAGACUUUAAUUUAUCACUACGAAAUCUUGAGAUCGGGCGUUCAAAUCGCCCCCGGCAGAUUUUUUCCUCGAGCAA [C5U G10A A13G G73A C75A G86C] here?
The nonsense suppression was ≤ 0.026.

With CUCUUGGUAGCCAAGUUGGUUUAAGGCGCAAGACUUUAAUUUAUCACUACGAAAUCUUGAGAUCGGGCGUUCGAAUCGCCCCCGGGAGAUUUUUUCCUCGAGCAA [C5U C75A] as the variant, how does the nonsense suppression read?
Its nonsense suppression is 0.209.

For CUCUUGGUAGCCAAGUUGGUUUAAGGCGCAAGACUUUAAUUUAUCACUACGAAAUCUUGAGAUCGGGCGUUCGAUUCGCCCCCGGGAGAUUUUUUCCUCGAGCAA [C5U C75U], which nonsense suppression is on record?
Its nonsense suppression is 0.0347.

Which nonsense suppression does the source give for CUCUUGGUAGCCAAGUUGGUUUAAGGCGCAAGACUUUAAUUUAUCACUACGAAAUCUUGAGAACGGGCGUUCGACUCGCCCCCGGGAGAUUUUUUCCUCGAGCAA [C5U U63A] here?
Its nonsense suppression is 0.0305.

Which nonsense suppression does the source give for CUCUUGGUAGCCAAGUUGGUUUAAGGCGCAAGACUUUAAUUUAUCACUACGAAAUCUUGAAAUCGGGCGUUCGACUCGCCCCCGGGAGAUUUUUUCCUCGAGCAA [C5U G61A] here?
Its nonsense suppression is 0.0314.

With CUCUCAGUAGCCAAGUUGGUUUAAGGCCCAAGACUUUAAUUUAUCACUACGAAAUCUUGAGAUCGGGCGUUCGACUCGCCCCCGGGAGAUUUUUUCCUCGAGCAA [G6A G28C] as the variant, how does the nonsense suppression read?
Its nonsense suppression is 0.0666.

Which nonsense suppression does the source give for CUCUUAGUAGACAAGUUGGUUUAAAGCGCAAGACUUUAAUUUAUCACUACGAAAUCUUGAGAUCGGGCGUUCGACUCGCCCCCGGGAGAUUUUUUCCUCGAGCAA [C5U G6A C11A G25A] here?
Its nonsense suppression is ≤ 0.026.

For CUCUUGUUAGCCAAGUUGGUUUAAAGCGCAAGACUUUAAUUUAUCACUACGAAAUCUUGAGAUCGGGCGUUCGACUCGCCCCCGGGAGAUUUUUUCCUCGAGCAA [C5U G7U G25A], which nonsense suppression is on record?
Its nonsense suppression is ≤ 0.026.

Which nonsense suppression does the source give for CUCUCAUUAGCCAAGUUGGUUUAAGGCGCAAGACUUUAAUUUAUCACUACGAACUCUUGAGAUCGGGCGUUCGACUCGCCCCCGGGAGAUUUUUUCCUCGAGCAA [G6A G7U A54C] here?
Its nonsense suppression is ≤ 0.026.

For CUCUCAGUAGCCAAGUUGGUUUAAGGCGCAAGACUUUAAUUUAUCACUACGAAAUCUUGAGAUCGGGCGUUCGACUCGCCUCCGGGAGAUUUUUUCCUCGAGCAA [G6A C81U], which nonsense suppression is on record?
The nonsense suppression was 0.0651.

With CUCUUGGUAGCCAAGUUGGUUUAAGGCGCAAGACUUUAAUUUAUCACUACGAAAGCUUGAGAUCGGGAGUUCGUCUCGCCCCCGGGAGAUUUUUUCCUCGAGCAA [C5U U55G C68A A74U] as the variant, how does the nonsense suppression read?
Its nonsense suppression is ≤ 0.026.

Which nonsense suppression does the source give for CUCUCAGUAGCCAAGUUGGUUUGACGCGCAAGACUUUAAUUUAUCACUACGAAAUCUUGAGACCGGGCGUUCGACUCGCGCCCGGGAGAUUUUUUCCUCGAGCAA [G6A A23G G25C U63C C80G] here?
Its nonsense suppression is ≤ 0.026.

With CUCUUGGUAGCCAAGUUGGUUUAAGGCGCAAGACUUUAAUUUAUCACUACGAAAUCUUGAGAUCGGGCGUUCGACUCGCCCCCAGGAGAUUUUUUCCUCGAGCAA [C5U G84A] as the variant, how does the nonsense suppression read?
The nonsense suppression was 1.15.

With CUCUCAGUAGCCGAGUUGGGUUAAGGCGCAAGAAUUUAAUUUAUCACUACGAAAUCUUGAGAUCGGGCGUUCAACUCGCCCCCGGGAGAUUUUUUCCUCGAGCAA [G6A A13G U20G C34A G73A] as the variant, how does the nonsense suppression read?
The nonsense suppression was 0.0802.

Which nonsense suppression does the source give for CUCUCCGUAGCCAGGUUGGUUUAAGGCGCAAGACUUUAAUUUAUCACUACGAAAUCUUGCGAUCUGGCGUUCGACUCGGCCCCGGCAGAUUUUUUCCUCGAGCAA [G6C A14G A60C G65U C79G G86C] here?
Its nonsense suppression is ≤ 0.026.

With CUCUCAGUAGCCAAGUUGGUUUAACGCGCAAGGCUUUAAUUUAUCACUACGAAAUCUUGAGAUCGGGCGUUCGACUCGCCCCCGGGAGAUUUUUUCCUCGAGCAA [G6A G25C A33G] as the variant, how does the nonsense suppression read?
The nonsense suppression was ≤ 0.026.

Which nonsense suppression does the source give for CUCUUGGUAGCCAAGUUGGUUUAAGGCCCGAGUCUUUAAUUUAUCACUACGAAAUCUUGAGAUCGGGCGUUCGACUCGCCCCCGGGAGAUUUUUUCCUCGAGCAA [C5U G28C A30G A33U] here?
Its nonsense suppression is ≤ 0.026.

With CUCUUGGUAGCCAAGUUGGUUUAAGGCGCAAGACUUUAAUUUAUCACUACGAAACCUUGAGAUCGGGCGUUCGACUCGCCCCCGGGAAAUUUUUUCCUCGAGCAA [C5U U55C G88A] as the variant, how does the nonsense suppression read?
The nonsense suppression was ≤ 0.026.

With CUCUUGGUAGCCAAGUUGGUUCAAGGCGCAAGACUUUAAUUUAUCACUACGAAAUCCUGAGAUCGGGCGUUCGCCUCGCCCCCGGGAGAUUUUUUCCUCGAGCAA [C5U U22C U57C A74C] as the variant, how does the nonsense suppression read?
Its nonsense suppression is ≤ 0.026.

For CUCUUUGUAGCCAAGUUGGUUUAAGGCGCAAGACUUUAAUUUAUCACUACGAAAUCUUGAGAUCGGGCGUUCGACUCGCCCCCCGGAGAUUUUUUCCUCGAGCAA [C5U G6U G84C], which nonsense suppression is on record?
Its nonsense suppression is ≤ 0.026.
